{"source": "paper PMC3697071", "about": "(Natural product communications, 2010)", "key": {"[1]": {"system": "P. falciparum D6 (chloroquine-sensitive, Sierra Leone)", "assay": "Antimalarial/parasite LDH assay, D6 clone", "assay_type": "cell-based, Plasmodium falciparum", "conditions": "chloroquine-sensitive clone D6"}, "[2]": {"system": "P. falciparum W2 (chloroquine-resistant, Indochina)", "assay": "Antimalarial/parasite LDH assay, W2 clone", "assay_type": "cell-based, Plasmodium falciparum", "conditions": "chloroquine-resistant clone W2"}, "[3]": {"system": "monkey kidney fibroblasts (VERO)", "assay": "Cytotoxicity assay", "assay_type": "cell-based", "conditions": "VERO cells; max dose […] for pure compounds"}, "[4]": {"system": "Leishmania donovani promastigotes", "assay": "Antileishmanial assay", "assay_type": "cell-based", "conditions": "promastigotes, 72 h"}, "[5]": {"system": "Candida glabrata ATCC 90030", "assay": "Antimicrobial assay", "assay_type": "cell-based", "conditions": "first value of IC50/MIC"}, "Candida krusei ATCC 6258": {"system": "Candida krusei ATCC 6258", "assay": "Antimicrobial assay", "assay_type": "cell-based", "conditions": "first value of IC50/MIC"}, "[6]": {"system": "Cryptococcus neoformans ATCC 90113", "assay": "Antimicrobial assay", "assay_type": "cell-based"}, "[7]": {"system": "Aspergillus fumigatus ATCC 90906", "assay": "Antimicrobial assay", "assay_type": "cell-based"}, "[8]": {"system": "Candida albicans ATCC 90028", "assay": "Antimicrobial assay", "assay_type": "cell-based", "conditions": "first value of IC50/MIC"}, "[9]": {"system": "Staphylococcus aureus ATCC 29213", "assay": "Antimicrobial assay", "assay_type": "cell-based", "outline": "(§1)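 Modified CLSI broth susceptibility method. Ciprofloxacin drug control in each assay. […] MIC is the lowest test concentration allowing no detectable growth.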"}, "[10]": {"system": "methicillin-resistant S. aureus ATCC 43300 (MRS)", "assay": "Antimicrobial assay", "assay_type": "cell-based, Staphylococcus aureus", "conditions": "methicillin-resistant S. aureus", "outline": "as §1"}, "[11]": {"system": "Escherichia coli ATCC 35218", "assay": "Antimicrobial assay", "assay_type": "cell-based", "conditions": "first value of IC50/MIC", "outline": "as §1"}, "[12]": {"system": "Pseudomonas aeruginosa ATCC 27853", "assay": "Antimicrobial assay", "assay_type": "cell-based", "conditions": "first value of IC50/MIC", "outline": "as §1"}, "[13]": {"system": "Mycobacterium intracellulare ATCC 23068", "assay": "Antimicrobial assay", "assay_type": "cell-based", "conditions": "first value of IC50/MIC", "outline": "as §1"}, "Plasmodium falciparum": {"system": "Plasmodium falciparum", "assay": "Antimalarial/parasite LDH assay, strains not distinguished in text", "assay_type": "cell-based", "conditions": "result in words", "outline": "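Colorimetric assay of parasite lactate dehydrogenase (pLDH) activity in P. falciparum cultures, run in 96-well format on two strains: Sierra Leone D6 (chloroquine-sensitive) and Indochina W2 (chloroquine-resistant). DMSO served as vehicle control, with artemisinin and chloroquine as drug controls.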"}}, "data": [{"molecule": "CC(C)c1cc2c(c(O)c1O)[C@@]1(C)CCCC(C)(C)C1=C(O)C2=O", "note": "[Compound 7, 6-hydroxysalvinolone]", "values": [{"measurement": "P. falciparum D6 IC50", "setting": "[1]", "result": 1.8, "unit": "µg/mL"}, {"measurement": "P. falciparum W2 IC50", "setting": "[2]", "result": 2.5, "unit": "µg/mL"}, {"measurement": "VERO TC50", "setting": "[3]", "result": 4.5, "unit": "µg/mL"}, {"measurement": "L. donovani IC50", "setting": "[4]", "result": 3.2, "unit": "µg/mL"}, {"measurement": "L. donovani IC90", "setting": "[4]", "result": 6.5, "unit": "µg/mL"}, {"measurement": "C. glabrata IC50", "setting": "[5]", "result": "−/− (- =Not Active)"}, {"measurement": "C. krusei IC50", "setting": "Candida krusei ATCC 6258", "result": "−/− (- =Not Active)"}, {"measurement": "C. neoformans IC50", "setting": "[6]; first value of IC50/MIC", "result": 0.96, "unit": "µg/mL"}, {"measurement": "C. neoformans MIC", "setting": "[6]; second value of IC50/MIC", "result": 2.5, "unit": "µg/mL"}, {"measurement": "A. fumigatus IC50", "setting": "[7]; first value of IC50/MIC", "result": 11.2, "unit": "µg/mL"}, {"measurement": "A. fumigatus MIC", "setting": "[7]; second value of IC50/MIC", "result": "−"}, {"measurement": "C. albicans IC50", "setting": "[8]", "result": "−/− (- =Not Active)"}, {"measurement": "S. aureus IC50", "setting": "[9]; first value of IC50/MIC", "result": 1.75, "unit": "µg/mL"}, {"measurement": "S. aureus MIC", "setting": "[9]; second value of IC50/MIC", "result": 5, "unit": "µg/mL"}, {"measurement": "MRS IC50", "setting": "[10]; first value of IC50/MIC", "result": 1.56, "unit": "µg/mL"}, {"measurement": "MRS MIC", "setting": "[10]; second value of IC50/MIC", "result": 2.5, "unit": "µg/mL"}, {"measurement": "E. coli IC50", "setting": "[11]", "result": "−/− (=Not Active)"}, {"measurement": "P. aureginosa IC50", "setting": "[12]", "result": "−/− (=Not Active)"}, {"measurement": "M. intracellulare IC50", "setting": "[13]", "result": "−/− (=Not Active)"}, {"measurement": "antimalarial activity against Plasmodium falciparum", "setting": "Plasmodium falciparum", "result": "weak antimalarial activity"}]}]}
